Measurements from different studies.
Protocols differ between the studies behind these lines.
Target: Inhibitor of nuclear factor kappa-B kinase subunit beta (IKBKB, Homo sapiens, UniProt O14920)

| SMILES | assay | conditions | quantity | result |
| --- | --- | --- | --- | --- |
| O=c1c2ccccc2[nH]c(=S)n1CCN1CCC(=C(c2ccc(F)cc2)c2ccc(F)cc2)CC1 | enzyme activity, inhibitor | 0.5 µM | remaining activity | 99.5% |
| COc1cc(Nc2cnc(C#N)c(O[C@H](C)CN(C)C)n2)ncc1-c1cnn(C)c1 | enzyme activity, inhibitor, radiometric | 10 µM | remaining activity | 86% |
| Cn1c2c(c3ccc(Cl)c(Cl)c31)C(C#N)C1(CCOCC1)NC2=O (stereo not shown) | thermal stability, DSF | 10 µM | ΔTm | -0.4 °C |
| COc1cc(Cl)c(C(=O)N[C@@H](CN[C@H]2CC[C@@H](N)CC2)Cc2ccc(C#N)cc2)cc1-c1ccc(CN[C@H](C)c2ccc(C)cc2)o1 | enzyme activity, inhibitor | 1 µM | remaining activity | 88% |
| Nc1ncnc2occ(-c3ccc(NC(=O)Nc4cc(C(F)(F)F)ccc4F)cc3)c12 | enzyme activity, inhibitor | 20 µM | remaining activity | 0.55% |
| CNC(=O)c1cc(Oc2ccc(NC(=O)Nc3ccc(Cl)c(C(F)(F)F)c3)cc2)ccn1 | enzyme activity, inhibitor | 10 µM | inhibition | -26% |
| Cn1c2c(c3ccc(Cl)c(Cl)c31)C(C#N)C1(CCNCC1)NC2=O (racemic) | thermal stability, DSF | 10 µM | ΔTm | 0.6 °C |
| CCN(CC)c1ccc(C2=NNC(=O)CC2C)cc1[N+](=O)[O-] (stereo not shown) | enzyme activity, inhibitor | 10 µM | remaining activity | 97% |
| Cc1ccc(Nc2nccc(N(C)c3ccc4c(C)n(C)nc4c3)n2)cc1S(N)(=O)=O | enzyme activity, inhibitor | 10 µM | inhibition | 17% |
| Cc1ccc(NC(=O)c2ccc(C)c(C(F)(F)F)c2)cc1C#Cc1nn(C2CCC(O)CC2)c2ncnc(N)c12 (stereo not shown) | cell-free assay | 10 µM | remaining signal | 33% |
| CCS(=O)(=O)c1cc2cc(C[C@](O)(CC(C)(C)c3ccc(F)cc3C(N)=O)C(F)(F)F)[nH]c2cn1 | cell-free assay, competition with immobilised ligand | 1 µM | remaining binding | 91% |
| O=C1NC(=O)c2cc(Nc3ccc(F)cc3)c(Nc3ccc(F)cc3)cc21 | cell-free assay | 0.5 µM | remaining signal | 95.6% |
| Nc1nc(Nc2ccccc2)sc1C(=O)c1c(F)cccc1F | enzyme activity, inhibitor | 10 µM | remaining activity | 82% |
| O=C1Nc2ccc(Cl)cc2C1=Cc1cc(Cl)c(O)c(Cl)c1 | cell-free assay | 0.5 µM | remaining signal | 93.6% |
| CN(c1ccnc(CNc2nc(Nc3ccc4c(c3)CC(=O)N4)ncc2C(F)(F)F)n1)S(C)(=O)=O | cell-free assay, competition with immobilised ligand | 1 µM | remaining binding | 78% |
| CCN1CCC2(CC1)NC(=O)c1c(c3ccc(Cl)c(Cl)c3n1C)C2C#N (racemic) | thermal stability, DSF | 10 µM | ΔTm | 0 °C |
| NS(=O)(=O)c1cc(NC(=O)C2(c3ccccc3Cl)CC2)ccc1Oc1cccc(Cl)c1 | cell-free assay, competition with immobilised ligand | 1 µM | remaining binding | 70% |
| CC/C(=N\NC(=O)NCc1cccc(O)c1)c1ccc(O)c(C)c1O | enzyme activity, inhibitor | 0.1 µM | inhibition | -0.9% |
| NS(=O)(=O)c1cc(NC(=O)Cc2ccccc2)ccc1Oc1cccc(Cl)c1 | cell-free assay, competition with immobilised ligand | 1 µM | remaining binding | 91% |
| CCN(CC)CCNC(=O)c1c(C)[nH]c(/C=C2\C(=O)Nc3ccc(F)cc32)c1C | enzyme activity, inhibitor | 10 µM | inhibition | 9% |

| SMILES | assay | conditions | quantity | result |
| --- | --- | --- | --- | --- |
| CN1CCC2(CC1)NC(=O)c1c(c3ccc(Cl)c(Cl)c3n1C)C2C#N (racemic) | thermal stability, DSF | 10 µM | ΔTm | -0.2 °C |
| COc1cc(/C=C/C(=O)CC(=O)/C=C/c2ccc(O)c(OC)c2)ccc1O | enzyme activity, inhibitor | 1 µM | activity vs control | 69% |
| CCCCN(CCCC)C(=O)CN1C[C@@H](c2cc(OC)c3c(c2)OCO3)[C@H](C(=O)O)[C@H]1CC(C)(C)CCC | cell-free assay, competition with immobilised ligand | 1 µM | remaining binding | 100% |
| COc1cc2ncnc(Nc3ccc(Oc4ccccc4)c(C)c3C)c2cc1OC | enzyme activity, inhibitor | 1 µM | inhibition | 3% |
| Cn1c2c(c3ccc(Cl)c(Cl)c31)C(C#N)C1(CCCC1)NC2=O (stereo not shown) | thermal stability, DSF | 10 µM | ΔTm | -0.7 °C |
| O=C(O)[C@H]1[C@H](Cn2nnc3ccccc3c2=O)CC[C@@H]1C(=O)c1ccc(OCCC2CCOCC2)cc1 | cell-free assay, competition with immobilised ligand | 1 µM | remaining binding | 100% |
| CN(C)C1CCN(CC#Cc2nn(C3CCCC3)c3nc(NCc4ccccc4)ncc23)C1 (stereo not shown) | enzyme activity, inhibitor, FRET | 1 µM | inhibition | 1% |
| CCCCNc1ncc2c(-c3ccc(F)cc3)nn(C[C@H]3CC[C@H](N)CC3)c2n1 | target engagement in cells, inhibitor, chemoproteomics | 20 mM | inhibition | -14.9% |
| O=C(NCCCC1CCCCC1)c1ccc(CNC(=O)c2cnn(-c3ccccc3)c2C(F)(F)F)cc1 | cell-free assay, competition with immobilised ligand | 0.1 µM | remaining binding | 100% |
| CC(C)(C)c1nc(-c2cccc(NS(=O)(=O)c3c(F)cccc3F)c2F)c(-c2ccnc(N)n2)s1 | enzyme activity, inhibitor, radiometric | 1 µM | remaining activity | 94% |
| Cc1cc(NC(=O)c2cccc3cc(-c4cccc5[nH]nc(N)c45)ccc23)ccc1F | enzyme activity, inhibitor | 0.1 µM | activity vs control | 106% |
| Cc1ccc(C(=O)NCc2ccsc2)cc1C#Cc1cn(C(C)C)c2ncnc(N)c12 | enzyme activity, inhibitor | 1 µM | activity vs control | 108% |
| O=C(Nc1cnn(-c2csc(C(=O)NC3COC3)c2)c1)Nc1c(F)cccc1Cl | enzyme activity, inhibitor | 5 µM | remaining activity | 94.7% |
| Cn1c(=O)n(-c2ccc(C(C)(C)C#N)cc2)c2c3cc(-c4cnc5ccccc5c4)ccc3ncc21 | enzyme activity, inhibitor | 10 µM | remaining activity | 92% |
| CC1=C(C#N)[C@@H](c2ccc3[nH]nc(C)c3c2)C(C#N)=C(c2ccc(Cl)cc2)N1 | cell-free assay, competition with immobilised ligand | 1 µM | remaining binding | 100% |
| Clc1ccc(Nc2nnc(Cc3ccncc3)c3ccccc23)cc1 | cell-free assay | 0.5 µM | remaining signal | 85.6% |
| CS(=O)(=O)Nc1cccc(-c2csc(NC(=O)CSc3nc4nccnc4c(=O)n3CCc3ccccc3)n2)c1 | enzyme activity, inhibitor | 10 µM | inhibition | 4% |
| CN(c1ncccc1CNc1nc(Nc2ccc3c(c2)CC(=O)N3)ncc1C(F)(F)F)S(C)(=O)=O | enzyme activity, inhibitor | 1 µM | inhibition | 12.7% |
| COc1cc2ncnc(Nc3ccc(F)c(Cl)c3)c2cc1OCCCN1CCOCC1 | cell-free assay | 0.5 µM | remaining signal | 86.5% |
| FC(F)(F)Oc1cccc(-c2cnc3ccc(-c4ccncc4)nn23)c1 | enzyme activity, inhibitor, radiometric | 1 µM | activity vs control | 94% |
